# From ChEMBL document CHEMBL3244150, “Semisynthetic cephalosporins. Synthesis and structure-activity relationships of analogues with 7-acyl groups derived from 2-(cyanomethylthio)acetic acid or 2-[(2,2,2-trifluoroethyl)thio]acetic acid and their sulfoxides and sulfones” (1977)
# Calls of active or inactive are those of the source. The calls are words filed in the database; no cut-off is given here.
# Tests used:
# Pseudomonas aeruginosa = test: Antibacterial activity against Pseudomonas aeruginosa after overnight incubation by twofold agar dilution method; assay type: functional, organism-based
# How it was run: (§1)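 Twofold agar dilution on Trypticase soy agar buffered to pH 6.0. MIC recorded in ug/ml.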
# Escherichia coli [1] = test: Antibacterial activity against Escherichia coli 12140 after overnight incubation by twofold agar dilution method; assay type: functional; how it was run: as §1
# Enterococcus faecalis = test: Antibacterial activity against Streptococcus faecalis after overnight incubation by twofold agar dilution method; assay type: functional; how it was run: as §1
# Staphylococcus aureus = test: Antibacterial activity against penicillin G-resistant Staphylococcus aureus HH 127 after overnight incubation by twofold agar dilution method; assay type: functional
# How it was run: (§2)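 MIC (ug/ml) determined by twofold agar dilution on Trypticase soy agar buffered to pH 6.0.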
# Escherichia coli [2] = test: Antibacterial activity against Escherichia coli 12140 infected in sc dosed mouse assessed as mouse survival after 3 days; assay type: functional; details: Escherichia coli, 12140, sc, 72 h; read-out: PD50
# How it was run: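 Mice infected ip with approximately 2 X 10 organisms per mouse of E. coli 12140 culture diluted in 5% hog gastric mucin (uniformly lethal). Fourfold dilutions dosed sc in equally divided portions at 1 and 5 h postinfection; five groups of ten mice each. Survivors observed for 3 days. PD50 = total dose (mg/kg) protecting 50% of mice, calculated by Litchfield and Wilcoxon method.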
# Shigella flexneri = test: Antibacterial activity against Shigella paradysenteriae HH 117 after overnight incubation by twofold agar dilution method; assay type: functional; how it was run: as §2
# Klebsiella pneumoniae = test: Antibacterial activity against Klebsiella pneumoniae 4200 after overnight incubation by twofold agar dilution method; assay type: functional; how it was run: as §1
# Klebsiella aerogenes = test: Antibacterial activity against Enterobacter aerogenes ATCC 13048 after overnight incubation by twofold agar dilution method; assay type: functional; how it was run: as §1
# Salmonella paratyphi = test: Antibacterial activity against Salmonella paratyphi ATCC 12176 after overnight incubation by twofold agar dilution method; assay type: functional, Salmonella enterica subsp. enterica serovar Paratyphi A; details: Salmonella enterica; how it was run: as §2
SMILES,Activity (Pseudomonas aeruginosa),MIC (Escherichia coli [1]) [µg/mL],MIC (Enterococcus faecalis) [µg/mL],MIC (Staphylococcus aureus) [µg/mL],ED50 (Escherichia coli [2]) [mg/kg],MIC (Shigella flexneri) [µg/mL],MIC (Klebsiella pneumoniae) [µg/mL],MIC (Klebsiella aerogenes) [µg/mL],MIC (Salmonella paratyphi) [µg/mL]
CC(=O)OCC1=C(C(=O)[O-])N2C(=O)[C@@H](NC(=O)CSCC(F)(F)F)[C@H]2SC1.[Na+],inactive,6.3,> 13,0.4,184,6.3,3.1,50,6.3
CC(=O)OCC1=C(C(=O)O)N2C(=O)[C@@H](NC(=O)CS(=O)(=O)CC#N)[C@H]2SC1,inactive,6.3,> 13,1.6,35,6.3,25,50,3.1
Cc1nnc(SCC2=C(C(=O)[O-])N3C(=O)[C@@H](NC(=O)C[S+]([O-])CC#N)[C@H]3SC2)s1.[Na+] (stereo not given in full),inactive,3.1,> 13,0.8,22,0.8,1.6,6.3,0.8
CC(=O)OCC1=C(C(=O)O)N2C(=O)[C@@H](NC(=O)CC#N)[C@H]2SC1 [CEPHACETRILE],inactive,6.3,> 13,0.4,25,3.1,3.1,6.3,3.1
Cc1nnc(SCC2=C(C(=O)[O-])N3C(=O)[C@@H](NC(=O)CS(=O)(=O)CC(F)(F)F)[C@H]3SC2)s1.[Na+],inactive,6.3,> 13,1.6,35,6.3,6.3,12.5,6.3
Cc1nnc(SCC2=C(C(=O)O)N3C(=O)[C@@H](NC(=O)CS(=O)(=O)CC#N)[C@H]3SC2)s1,inactive,6.3,> 13,1.6,15,3.1,6.3,12.5,6.3
Cc1nnc(SCC2=C(C(=O)[O-])N3C(=O)[C@@H](NC(=O)C[S+]([O-])CC(F)(F)F)[C@H]3SC2)s1.[Na+] (stereo not given in full),inactive,3.1,> 13,0.8,6,0.8,3.1,6.3,1.6
Cc1nnc(SCC2=C(C(=O)[O-])N3C(=O)[C@@H](NC(=O)CSCC(F)(F)F)[C@H]3SC2)s1.[Na+],inactive,6.3,> 13,0.2,33,1.6,6.3,25,6.3
CC(=O)OCC1=C(C(=O)O)N2C(=O)[C@@H](NC(=O)Cc3cccs3)[C@H]2SC1 [CEPHALOTHIN],inactive,3.1,> 13,0.2,50,6.3,3.1,50,1.6
Cn1nnnc1SCC1=C(C(=O)O)N2C(=O)[C@@H](NC(=O)CSC(F)(F)F)[C@H]2SC1 [CEFAZAFLUR],inactive,0.4,> 13,0.4,2,0.2,0.8,1.6,0.4
